Only some compounds are listed: those with a hit (about 3.5% of all), similar ones and a draw of the others.
MrgX1 allo act – human MrgX1 positive allosteric modulation, primary screen | Q96LB2 | MrgX1-HEK293, Fluo-4 calcium flux, FDSS; hits give high values | B-score at 10 µM | 310,000 tested, 0.63% active;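 active means plate-corrected calcium response at least 3 library SD above typical, normal starting fluorescence, not activating the receptor alone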;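 further: compound read alongside a low EC10 to EC30 dose of BAM8-22 agonist; peak minus trough fluorescence over baseline measured at the second addition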
Target sequence (Q96LB2 whole entry, looked up): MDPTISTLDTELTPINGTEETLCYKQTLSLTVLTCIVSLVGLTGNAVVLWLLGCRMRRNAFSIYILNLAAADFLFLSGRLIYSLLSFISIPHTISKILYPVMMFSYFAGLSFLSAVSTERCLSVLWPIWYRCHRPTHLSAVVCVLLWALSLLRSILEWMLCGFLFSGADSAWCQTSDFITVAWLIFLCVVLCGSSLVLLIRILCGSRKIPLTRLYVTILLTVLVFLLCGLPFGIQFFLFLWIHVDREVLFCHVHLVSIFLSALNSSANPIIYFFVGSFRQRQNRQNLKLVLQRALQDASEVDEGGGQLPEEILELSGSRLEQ
MrgX1 ag – activates human MrgX1 receptor signaling; MrgX1-HEK293 cells, Fluo-4 calcium fluorescence, agonist mode; hits give high values; AID 588627; Q96LB2; 310,000 tested, 0.44% active; B-score at 10 µM;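 active means calcium response B-score plate-corrected fluorescence ratio at least 3 library SD, with starting fluorescence B-score inside 5 SD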
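Test system: Stable human MrgX1 HEK293 cell line | Schedule: Overnight plating before 1 h dye loading | Read-out basis: Baseline-normalised fluorescence change ratio, B-scored | Detection: Kinetic calcium dye fluorescence, Fluo-4 NW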
RGS4 block – inhibitors of human RGS4; P49798; HEK293 M3R/RGS4 inducible, Fluo-4 calcium flux; hits give high values; triggered by carbachol at its EC20; B-score at 10 µM; 310,000 tested, 0.45% active;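 active means B-score, a plate-corrected calcium signal, over three deviations above library mean, with baseline fluorescence within five deviations of library mean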;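 further: RGS4 expression induced by doxycycline in cells with stable M3 receptor; B-score is computed from the integrated fluorescence ratio over baseline after carbachol; higher B-score means a larger calcium signal and so more RGS4 inhibition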
Target sequence (P49798 whole entry, looked up): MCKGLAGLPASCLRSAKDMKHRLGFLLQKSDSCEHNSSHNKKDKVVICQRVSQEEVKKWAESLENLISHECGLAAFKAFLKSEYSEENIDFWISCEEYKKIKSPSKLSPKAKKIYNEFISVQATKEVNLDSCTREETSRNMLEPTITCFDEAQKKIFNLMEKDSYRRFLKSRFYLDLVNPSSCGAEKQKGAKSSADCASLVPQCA
MrgX1 antagonist – blocks BAM8-22 activation of human MrgX1 receptor; Q96LB2; AID 588676; MRGX1-HEK293 calcium flux, Fluo-4, BAM8-22 antagonism; hits give low values; B-score at 10 µM; 310,000 tested, 1.3% active;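 active means calcium-response B-score plate-corrected more than 3 library SD below zero, starting fluorescence within 5 deviations, no agonist response on first addition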;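 further: peak minus trough fluorescence over baseline after final BAM8-22 challenge near maximal dose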
RGS4 pot – RGS4 potentiation or activation; HEK293 M3R/inducible RGS4, carbachol calcium flux Fluo4; hits give low values; B-score at 10 µM; 310,000 tested, 0.92% active; AID 463111;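 active means B-score of the integrated calcium signal more than 4 SD below the library mean, with starting fluorescence not abnormally high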;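 further: negative B-score means reduced calcium response which marks RGS4 activation or potentiation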
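Material: M3R-expressing HEK293 line, RGS4 induced by doxycycline | Schedule: Overnight RGS4 induction, 30 min dye load 37 °C, 20 min compound RT | Measured by: Fluo4 fluorescence kinetic imaging of calcium | Read-out: Integrated calcium ratio converted to B score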
RGS4 block valid – RGS4 inhibitor validation. shares compounds with RGS4 block. HEK293 M3R/RGS4, carbachol calcium Fluo-4 fluorescence; carbachol added at its EC20; 0 = buffer wells, 100 = carbachol control. calcium response, % at 10 µM. 1,700 tested, 65% active;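 active means duplicate-averaged calcium response above the buffer-only control mean plus 5 SD of those controls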;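 further: integrated fluorescence ratio F max minus min over baseline F0; higher response in RGS4-induced cells means RGS4 inhibition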
RGS4 uninduced – non-induced cell nonspecific activity of RGS4 inhibitors; HEK293 M3R non-induced, carbachol calcium Fluo-4; submaximal (EC20) carbachol stimulus; buffer wells 0%, carbachol control wells 100%; 1,900 tested, 20% active; shares compounds with RGS4 block; activity (percent), % at 10 µM; call rule not given here;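 further: RGS4 induction absent so cells express M3R without RGS4; higher means more calcium signal and flags a non-specific hit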
M3R basal Ca ctr – second RGS4 inhibitor counter-screen in uninduced cells lacking carbachol | shares compounds with RGS4 block | HEK293 M3R/RGS4 non-induced, Fluo-4 calcium, no carbachol; normalised: buffer wells 0%, carbachol wells 100% | calcium response (agonist-mode artifact), % at 10 µM | 1,900 tested, 22% active | AID 493001;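 active means duplicate-averaged calcium rise in uninduced cells above buffer wells' mean plus 5 SD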
Each line names hits and unclear results; the compound was inactive in the other large screens (follow-up assays come after a bar, where shown).

COCCNC(=S)N(CCc1c(C)[nH]c2ccc(F)cc12)Cc1cccs1	none | RGS4 block valid inactive | RGS4 uninduced inactive | M3R basal Ca ctr inactive
CCc1nc(SCc2ccc(OCC(C)C)cc2)n[nH]1	none
CCN1CCN(c2ccc(S(=O)(=O)N3CCCCC3)cc2NC(=O)CC(C)c2ccccc2)CC1 (stereo not given)	none
C[C@]12C(=O)N(c3cccc(F)c3)C(=O)N1[C@@H]1c3ccccc3OC[C@@H]1[C@H]2c1ccccc1	none | RGS4 block valid inactive | RGS4 uninduced inactive | M3R basal Ca ctr inactive
COc1cccc(-c2nc(C=O)cs2)c1	RGS4 block 5 | RGS4 block valid 5.0% | RGS4 uninduced inactive | M3R basal Ca ctr inactive
CCN1C(=O)Cc2cc(S(=O)(=O)NCCc3ccccc3)ccc21	none
Cc1cccc(C(=O)NNC(=O)c2c(-c3ccccc3Cl)noc2C)c1O	none
COC(=O)/C(=C/c1c[nH]c2ccccc12)[N+](=O)[O-]	MrgX1 ag 34.5, RGS4 block 20.6 | RGS4 block valid 18.5% | RGS4 uninduced 35.0% | M3R basal Ca ctr 20.0%
NS(=O)(=O)c1ccc(NC(=S)NCCc2ccccc2)cc1	none
COC(=O)C1=C(C)N(C2CCCCC2)C(=O)/C1=C\c1cccs1	RGS4 block 5.71 | RGS4 block valid 10.5% | RGS4 uninduced inactive | M3R basal Ca ctr inactive
Cc1cc(OCc2cc(C(=O)N(C)C(C)c3ccccn3)no2)cc(C)c1Cl (stereo not given)	none
Cc1ccc(CNC(=O)c2cn(C3CCCCC3)c(=O)c3c2c2ccccc2n3C)o1	RGS4 block 6.09 | RGS4 block valid 13.0% | RGS4 uninduced inactive | M3R basal Ca ctr inactive
O=C(CCC1CCCCC1)NNC(=O)c1cnccn1	RGS4 block 8.38 | RGS4 block valid 18.5% | RGS4 uninduced inactive | M3R basal Ca ctr inactive
N=c1sccn1CC(=O)NC(c1ccccc1)c1ccccc1	none
CC(=O)Nc1ccc(-c2nnc(SCC(=O)Nc3ccc4c(c3)oc3ccccc34)n2C)cc1	none | RGS4 uninduced inactive | M3R basal Ca ctr 16.0%
COc1cc(C2(c3ccc(O)c(OC)c3)C(=O)N(C)c3ccc(C)cc32)ccc1O	none | RGS4 uninduced inactive | M3R basal Ca ctr inactive
Cc1ccc(-n2nc3c(=O)n(CC(=O)NCc4ccccc4Cl)nc(C)c3c2C)cc1	none
CCCN1C(=O)/C(=C/c2nc3ccccc3c(=O)[nH]2)c2ccccc21	RGS4 block 11 | RGS4 block valid 8.5% | RGS4 uninduced inactive | M3R basal Ca ctr inactive
COc1ccc(/C=N/NC(=O)c2nnn(-c3nonc3N)c2-c2cccc(OC)c2)cc1	MrgX1 allo act 7.2 | RGS4 uninduced 30% | M3R basal Ca ctr 8.0%
CCCCc1ccc(NC(=S)NCc2ccccc2OC)cc1	none
Oc1ccc(/C=N/Nc2nc(-c3cccnc3)nc3ccccc23)c(O)c1	none
Cc1nc2sccn2c(=O)c1S(=O)(=O)Nc1cccc(Cl)c1C	none
O=C(CCN1C(=O)S/C(=C\c2ccccc2)C1=O)N1CCOCC1	none
C/C(Cl)=C\Cn1c(NCCc2ccccc2)nc2c1c(=O)n(C)c(=O)n2C	none
CC1CCN(CCOc2ccc(C(=O)c3ccccc3)cc2)CC1	none
O=C(CN1C(=O)S/C(=C/C=C/c2ccccc2)C1=O)Nc1ccc(C(=O)O)cc1	RGS4 block 4.7 | RGS4 block valid 7.0% | RGS4 uninduced inactive | M3R basal Ca ctr inactive
N#Cc1c(-c2ccco2)cc(C2CC2)nc1N	RGS4 block 5 | RGS4 block valid 5.0% | RGS4 uninduced inactive | M3R basal Ca ctr inactive
CC(C)Oc1ccc(CSC(=N)N)cc1	none
O=C1Nc2ccccc2/C1=N/N=C/c1ccc(-c2ccc([N+](=O)[O-])cc2)o1	RGS4 block 4.8 (no result: MrgX1 allo act, MrgX1 ag, MrgX1 antagonist) | RGS4 block valid 7.5% | RGS4 uninduced 35% | M3R basal Ca ctr inactive
Cc1ccc(NC(=O)CCC(=O)c2cc(C)sc2C)nc1	none
COc1ccc(S(=O)(=O)n2cccc2)cc1OC	none
O=C(/C=C/c1ccc(O)c(O)c1)c1ccccc1O	MrgX1 allo act 13.5, RGS4 block 12.6 | RGS4 block valid 25.0% | RGS4 uninduced 48.5% | M3R basal Ca ctr inactive
CCOc1ccc(NCc2nnc(SCC(=O)Nc3cc(C)on3)n2-c2ccc(OC)cc2)cc1	RGS4 block 7 | RGS4 block valid inactive | RGS4 uninduced inactive | M3R basal Ca ctr inactive
NC(=O)NC1CCCc2c1[nH]c1ccc(Cl)cc21 (stereo not given)	RGS4 block 5.3 | RGS4 block valid 8.5% | RGS4 uninduced inactive | M3R basal Ca ctr inactive
CCOC(=O)/C(=N\O)C1=NC(C)(C)Cc2ccccc21	none
O=C/C=C/c1coc2ccc3ccccc3c2c1=O	RGS4 block 15 | RGS4 block valid 13% | RGS4 uninduced 36% | M3R basal Ca ctr inactive
O=C(CCCc1nc(-c2ccccc2Cl)no1)NC1CCCC1	none
Cc1ccc(/C=C/C(=O)c2ccccc(=O)c2O)cc1C	RGS4 block 11 | RGS4 block valid 48% | RGS4 uninduced inactive | M3R basal Ca ctr 72%
O=C(CN(Cc1ccc(Cl)c(Cl)c1)S(=O)(=O)c1ccccc1)N/N=C\c1ccc2c(c1)OCO2	RGS4 block 6.7 | RGS4 block valid 18% | RGS4 uninduced inactive | M3R basal Ca ctr inactive
CCc1ccc(CN2CCC(n3nccc3NC(=O)c3cccc(F)c3)CC2)cc1	none
CCN(C(=O)c1cc(S(=O)(=O)N2CCCCC2)c[nH]1)c1ccc(OC)cc1	none
COc1ccc2c(c1OC)C(=O)OC2Nc1nc(-c2ccc([N+](=O)[O-])cc2)cs1 (stereo not given)	none | RGS4 block valid inactive | RGS4 uninduced inactive | M3R basal Ca ctr inactive
Cc1nnc(N/N=C/c2cc([N+](=O)[O-])c(N3CCC(C)CC3)cc2N2CCC(C)CC2)n1N	RGS4 block 4.9 | RGS4 block valid 9.5% | RGS4 uninduced 36% | M3R basal Ca ctr inactive
COc1ccc(C2(c3ccc(O)cc3O)CC(c3ccccc3Cl)NC(=S)N2)cc1 (stereo not given)	RGS4 block 10 | RGS4 block valid 36% | RGS4 uninduced inactive | M3R basal Ca ctr inactive
O=C(CN1C(=O)CCC1=O)Nc1nc(-c2ccc3ccccc3c2)cs1	RGS4 block 8 | RGS4 block valid 5.0% | RGS4 uninduced inactive | M3R basal Ca ctr inactive
